Legend:
[1] = biological target: Protein kinase C alpha type (Homo sapiens, UniProt P17252); assay: Proteomic mass spectrometry of biotin-streptavidin pulldown; type: binding; conditions: 5 µM biotin labeled peptide, A549 lysate, LC-MS/MS
Method in brief: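 Cell lysates were incubated for four hours with 5 μM biotin-labeled test compound or the corresponding scrambled control, with DMSO-treated lysate as negative control. Streptavidin–agarose beads were used for pulldown, and the eluates were analysed by mass spectrometry.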

PC-3 cells [2] = assay: Peptide uptake assay; type: cell-based; conditions: 5 μM FAM-labeled peptide, 4 h, fixed cells, fluorescence microscopy
Method in brief: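 PC-3 cells were incubated with 5 μM 5(6)-carboxyfluorescein-labeled test compound for four hours, then imaged by fluorescence microscopy to assess intracellular distribution.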

PKC = PKC substrate phosphorylation assay; type: cell-based; conditions: serum starved PC-3, 1, 2.5, 5 μM peptide 4 h, PMA 5 min; n = 3
Method in brief: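 Serum-starved PC-3 cells were exposed to the test compound (1, 2.5 or 5 μM) or DMSO vehicle for 4 h. A catalytic PKC inhibitor reference was given at 500 nM for 90 min. Cells were then stimulated with 500 nM PMA for 5 min, harvested and analysed by western blot for PKC substrate phosphorylation; n = 3.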

PC-3 cells [3] = assay: PMA induced cytoskeletal remodeling assay; type: cell-based; conditions: PC-3, serum starved 24 h, 5 μM peptide 4 h, 500 nM PMA 45 min

Substance | Present in pulldown: Protein kinase C alpha type (PRKCA) [1] | cellular uptake / cell permeability (PC-3 cells [2]) | phosphorylated PKC substrates (anti-PKC p-Serine substrate western blot) (PKC) | cell morphology after PMA stimulation (phase contrast) (PC-3 cells [3])
(5/6 FAM) - β-Ala - KAS(Nle)LCFKRRK*AAK*LK (sidechain bridge or staple) [CSTAD5] | present | considerable permeation | dose dependent reduction | predominantly maintained a flat, elongated morphology
(5/6 FAM) - β-Ala - KAS(Nle)LCFKRRKK*AKA*K (sidechain bridge or staple) [CSTAD6] | – | considerable permeation | dose dependent reduction | predominantly maintained a flat, elongated morphology
